Reference: PubChem BioAssay AID602401 (Sanford-Burnham Center for Chemical Genomics, 2012)
Active and inactive are the calls of the source.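 The calls were made as follows: active = IC50 below 100 µM in the TR-FRET assay, unless also active in the caspase-3 counter assay; inactive = the rest, including compounds also active in caspase-3.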

molecular target: Caspase-3 (Homo sapiens) (UniProt P42574); experiment: caspase-3 inhibition by analogues, SAR follow-up, counter-screen for UBC13 polyubiquitin inhibitor project, biochemical, Caspase-Glo luminescence, set 4 (AID 602401); conditions: recombinant caspase-3, Caspase-Glo luminescence, 60 min
Summary of the method: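 System: Caspase-3 enzyme / Input: Caspase-3 added as 2X working solution at 0.046 nM / Medium: Hepes buffer pH 7.8 containing DTT, EDTA, Tween and BSA / Also added: Caspase-Glo substrate added as 2X working solution at 0.75X / Schedule: Enzyme-substrate reaction 60 min at room temperature before reading / Signal: Caspase-Glo luminescence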

Sequence of Caspase-3 (Homo sapiens) (P42574 whole entry, looked up): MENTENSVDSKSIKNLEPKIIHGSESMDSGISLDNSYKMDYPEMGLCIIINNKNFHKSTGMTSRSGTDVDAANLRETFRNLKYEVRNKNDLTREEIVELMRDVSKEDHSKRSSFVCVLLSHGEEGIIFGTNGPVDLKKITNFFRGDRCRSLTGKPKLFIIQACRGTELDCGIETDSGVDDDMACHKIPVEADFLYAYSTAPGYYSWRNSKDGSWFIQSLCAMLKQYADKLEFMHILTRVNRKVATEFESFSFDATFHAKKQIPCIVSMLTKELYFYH

| Structure (SMILES) | IC50 |
| --- | --- |
| CC1CCCC(C)N1CCCNC(=O)C1CCCN(c2ncnc3c2nc2n3CCCCC2)C1 (stereo unspecified) | > 100 µM (inactive) |
| O=C(c1ccco1)N1CCN(C(=O)C2CCN(c3ncnc4c3nc3n4CCCCC3)CC2)CC1 | > 100 µM (inactive) |
| O=C(NCCCN1CCN(c2ccccc2)CC1)C1CCCN(c2ncnc3c2nc2n3CCCCC2)C1 (stereo unspecified) | > 100 µM (inactive) |
| O=C(NCC1CCN(Cc2ccccc2F)CC1)C1CCCN(c2ncnc3c2nc2n3CCCCC2)C1 (stereo unspecified) | > 100 µM (inactive) |
| O=C(C1CCN(c2ncnc3c2nc2n3CCCCC2)CC1)N1CCC(Cc2ccccc2)CC1 | > 100 µM (inactive) |
| O=C(NCC1CCN(Cc2cccc(Cl)c2)CC1)[C@@H]1CCCN(c2ncnc3c2nc2n3CCCC2)C1 | > 100 µM (inactive) |
| O=C(NCC1CCN(Cc2cccc(Cl)c2)CC1)[C@@H]1CCCN(c2ncnc3c2nc2n3CCCCC2)C1 | > 100 µM (inactive) |
| Cc1cccc(N2CCN(CCCNC(=O)C3CCCN(c4ncnc5c4nc4n5CCCCC4)C3)CC2C)c1 (stereo unspecified) | > 100 µM (inactive) |
| Cc1ccccc1CN1CCC(CNC(=O)C2CCCN(c3ncnc4c3nc3n4CCCCC3)C2)CC1 (stereo unspecified) | > 100 µM (inactive) |
| O=C(NCCCN1CCCCC1)C1CCN(c2ncnc3c2nc2n3CCCCC2)CC1 | > 100 µM (inactive) |
| CCCN1CCN(C(=O)C2CCN(c3ncnc4c3nc3n4CCCCC3)CC2)CC1 | > 100 µM (inactive) |
| CCC1CCCCN1CCCNC(=O)C1CCN(c2ncnc3c2nc2n3CCCCC2)CC1 (stereo unspecified) | > 100 µM (inactive) |
| O=C(NCCCN1CCN(c2ccc(F)cc2)CC1)C1CCCN(c2ncnc3c2nc2n3CCCCC2)C1 (stereo unspecified) | > 100 µM (inactive) |
| O=C(NCC1CCN(Cc2cccc(Cl)c2)CC1)C1CCCN(c2ncnc3c2nc2n3CCCC2)C1 (stereo unspecified) | > 100 µM (inactive) |
| O=C(NCC1CCN(Cc2cccc(Cl)c2)CC1)[C@H]1CCCN(c2ncnc3c2nc2n3CCCCC2)C1 | > 100 µM (inactive) |
| Cc1ccc(C)c(N2CCN(CCCNC(=O)C3CCCN(c4ncnc5c4nc4n5CCCCC4)C3)CC2)c1 (stereo unspecified) | > 100 µM (inactive) |

| Structure (SMILES) | IC50 |
| --- | --- |
| O=C(NCC1CCN(Cc2cccc(Cl)c2)CC1)C1CCCN(c2ncnc3c2nc2n3CCCCC2)C1 (stereo unspecified) | > 100 µM (inactive) |
| O=C(C1CCN(c2ncnc3c2nc2n3CCCCC2)CC1)N1CCN(c2ccccc2)CC1 | > 100 µM (inactive) |
| O=C(NCC1CCN(Cc2ccccc2Cl)CC1)C1CCCN(c2ncnc3c2nc2n3CCCCC2)C1 (stereo unspecified) | > 100 µM (inactive) |
| O=C(NCC1CCN(Cc2ccc(F)cc2)CC1)C1CCCN(c2ncnc3c2nc2n3CCCCC2)C1 (stereo unspecified) | > 100 µM (inactive) |
| O=C(C1CCN(c2ncnc3c2nc2n3CCCCC2)CC1)N1CCN(c2ccc(F)cc2)CC1 | > 100 µM (inactive) |
| O=C(C1CCN(c2ncnc3c2nc2n3CCCCC2)CC1)N1CCN(Cc2ccccc2)CC1 | > 100 µM (inactive) |
| O=C(C1CCN(c2ncnc3c2nc2n3CCCCC2)CC1)N1CCN(c2ccccn2)CC1 | > 100 µM (inactive) |
| O=C(NCC1CCN(Cc2ccc(Cl)cc2)CC1)C1CCCN(c2ncnc3c2nc2n3CCCC2)C1 (stereo unspecified) | > 100 µM (inactive) |
| O=C(NCC1CCN(Cc2ccc(Cl)c(Cl)c2)CC1)C1CCCN(c2ncnc3c2nc2n3CCCC2)C1 (stereo unspecified) | > 100 µM (inactive) |
| O=C(NCC1CCN(Cc2cccc(Cl)c2)CC1)[C@H]1CCCN(c2ncnc3c2nc2n3CCCC2)C1 | > 100 µM (inactive) |
| COc1ccccc1N1CCN(CCCNC(=O)C2CCCN(c3ncnc4c3nc3n4CCCCC3)C2)CC1 (stereo unspecified) | > 100 µM (inactive) |
| O=C(C1CCN(c2ncnc3c2nc2n3CCCCC2)CC1)N1CCN(c2ncccn2)CC1 | > 100 µM (inactive) |
| O=C(NCC1CCN(Cc2ccc(Cl)c(Cl)c2)CC1)C1CCCN(c2ncnc3c2nc2n3CCCCC2)C1 (stereo unspecified) | > 100 µM (inactive) |
| CC1CC(C)CN(C(=O)C2CCN(c3ncnc4c3nc3n4CCCCC3)CC2)C1 (stereo unspecified) | > 100 µM (inactive) |
| O=C(NCC1CCN(Cc2ccc(Cl)cc2)CC1)C1CCCN(c2ncnc3c2nc2n3CCCCC2)C1 (stereo unspecified) | > 100 µM (inactive) |
| O=C(NCC1CCN(Cc2ccccc2Cl)CC1)C1CCCN(c2ncnc3c2nc2n3CCCC2)C1 (stereo unspecified) | > 100 µM (inactive) |

Next, values leading:

| IC50 | Structure (SMILES) |
| --- | --- |
| > 100 µM (inactive) | Cc1ccc(NC(=O)C2CCCN(c3ncnc4c3nc3n4CCCC3)C2)cc1F (stereo unspecified) |
| 63.4 µM | O=C(NCc1cccc(Cl)c1)C1CCN(c2ncnc3c2nc2n3CCCC2)CC1 |
| > 100 µM (inactive) | Cc1ccc(NC(=O)C2CCN(c3ncnc4c3nc3n4CCCC3)CC2)cc1F |
| > 100 µM (inactive) | Cc1cc(C)cc(NC(=O)C2CCCN(c3ncnc4c3nc3n4CCCC3)C2)c1 (stereo unspecified) |
| > 100 µM (inactive) | Cc1cccc(NC(=O)C2CCCN(c3ncnc4c3nc3n4CCCCC3)C2)c1 (stereo unspecified) |
| > 100 µM (inactive) | O=C(Nc1ccc(CN2CCCCC2)cc1)C1CCN(c2ncnc3c2nc2n3CCCCC2)CC1 |
| > 100 µM (inactive) | O=C(NCc1ccc(Cl)c(Cl)c1)C1CCN(c2ncnc3c2nc2n3CCCC2)CC1 |
| > 100 µM (inactive) | Cc1c(Cl)cccc1NC(=O)C1CCN(c2ncnc3c2nc2n3CCCCC2)CC1 |
| > 100 µM (inactive) | COc1ccc(NC(=O)C2CCN(c3ncnc4c3nc3n4CCCCC3)CC2)cc1Cl |
| > 100 µM (inactive) | Cc1ccc(NC(=O)C2CCCN(c3ncnc4c3nc3n4CCCC3)C2)cc1Br (stereo unspecified) |
| > 100 µM (inactive) | Cc1cccc(NC(=O)C2CCN(c3ncnc4c3nc3n4CCCCC3)CC2)c1 |
| > 100 µM (inactive) | O=C(NCc1cccc(Cl)c1)C1CCCN(c2ncnc3c2nc2n3CCCCC2)C1 (stereo unspecified) |
| > 100 µM (inactive) | CC1CCCCN1C(=O)C1CCN(c2ncnc3c2nc2n3CCCCC2)CC1 (stereo unspecified) |
| > 100 µM (inactive) | COc1cc(Cl)c(C)cc1NC(=O)C1CCN(c2ncnc3c2nc2n3CCCCC2)CC1 |
| > 100 µM (inactive) | CN(CCNC(=O)C1CCN(c2ncnc3c2nc2n3CCCCC2)CC1)Cc1ccccc1 |
| > 100 µM (inactive) | Cc1ccc(NC(=O)C2CCN(c3ncnc4c3nc3n4CCCC3)CC2)cc1Br |
| > 100 µM (inactive) | COc1cc(OC)c(NC(=O)C2CCN(c3ncnc4c3nc3n4CCCCC3)CC2)cc1Cl |
| > 100 µM (inactive) | Cc1cccc(NC(=O)C2CCCN(c3ncnc4c3nc3n4CCCC3)C2)c1 (stereo unspecified) |
| > 100 µM (inactive) | Cc1ccc(C)c(CN2CCC(CNC(=O)C3CCCN(c4ncnc5c4nc4n5CCCCC4)C3)CC2)c1 (stereo unspecified) |
| > 100 µM (inactive) | O=C(Nc1ccc(F)c(Cl)c1)C1CCN(c2ncnc3c2nc2n3CCCCC2)CC1 |
| > 100 µM (inactive) | Cc1cc(C)cc(NC(=O)C2CCCN(c3ncnc4c3nc3n4CCCCC3)C2)c1 (stereo unspecified) |
| > 100 µM (inactive) | Cc1ccc(NC(=O)C2CCN(c3ncnc4c3nc3n4CCCCC3)CC2)cc1F |

| IC50 | Structure (SMILES) |
| --- | --- |
| > 100 µM (inactive) | Cc1ccc(NC(=O)C2CCCN(c3ncnc4c3nc3n4CCCCC3)C2)cc1Br (stereo unspecified) |
| > 100 µM (inactive) | O=C(Nc1cc(F)ccc1F)C1CCN(c2ncnc3c2nc2n3CCCCC2)CC1 |
| > 100 µM (inactive) | Cc1ccc(NC(=O)C2CCN(c3ncnc4c3nc3n4CCCCC3)CC2)cc1Cl |
| > 100 µM (inactive) | O=C(NCc1cccc(Cl)c1)C1CCN(c2ncnc3c2nc2n3CCCCC2)CC1 |
| > 100 µM (inactive) | O=C(Nc1cccc(Cl)c1)C1CCN(c2ncnc3c2nc2n3CCCCC2)CC1 |
| > 100 µM (inactive) | O=C(NCc1cccc(Cl)c1)C1CCCN(c2ncnc3c2nc2n3CCCC2)C1 (stereo unspecified) |
| > 100 µM (inactive) | Cc1cc(C)cc(NC(=O)C2CCN(c3ncnc4c3nc3n4CCCC3)CC2)c1 |
| > 100 µM (inactive) | Cc1ccc(NC(=O)C2CCCN(c3ncnc4c3nc3n4CCCC3)C2)cc1C (stereo unspecified) |
| > 100 µM (inactive) | Cc1cc(Cl)ccc1NC(=O)C1CCN(c2ncnc3c2nc2n3CCCCC2)CC1 |
| > 100 µM (inactive) | O=C(NCc1ccc(Cl)c(Cl)c1)C1CCN(c2ncnc3c2nc2n3CCCCC2)CC1 |
| 69 µM | Cc1cccc(NC(=O)C2CCN(c3ncnc4c3nc3n4CCCC3)CC2)c1 |
| > 100 µM (inactive) | Cc1ccc(NC(=O)C2CCN(c3ncnc4c3nc3n4CCCCC3)CC2)c(Cl)c1 |
| > 100 µM (inactive) | Cc1cc(C)cc(NC(=O)C2CCN(c3ncnc4c3nc3n4CCCCC3)CC2)c1 |
| > 100 µM (inactive) | Cc1ccc(NC(=O)C2CCCN(c3ncnc4c3nc3n4CCCCC3)C2)cc1F (stereo unspecified) |
| > 100 µM (inactive) | O=C(C1CCN(c2ncnc3c2nc2n3CCCCC2)CC1)N1CCOCC1 |
| > 100 µM (inactive) | O=C(NCc1ccc(Cl)c(Cl)c1)C1CCCN(c2ncnc3c2nc2n3CCCCC2)C1 (stereo unspecified) |
| > 100 µM (inactive) | Cc1ccc(NC(=O)C2CCN(c3ncnc4c3nc3n4CCCCC3)CC2)cc1C |
| > 100 µM (inactive) | O=C(NCc1ccc(Cl)c(Cl)c1)C1CCCN(c2ncnc3c2nc2n3CCCC2)C1 (stereo unspecified) |
| > 100 µM (inactive) | COc1ccc(Cl)cc1NC(=O)C1CCN(c2ncnc3c2nc2n3CCCCC2)CC1 |
| > 100 µM (inactive) | Cc1cccc(NC(=O)C2CCN(c3ncnc4c3nc3n4CCCCC3)CC2)c1C |
| > 100 µM (inactive) | Cc1ccc(NC(=O)C2CCN(c3ncnc4c3nc3n4CCCC3)CC2)cc1C |
| > 100 µM (inactive) | Cc1ccc(NC(=O)C2CCN(c3ncnc4c3nc3n4CCCCC3)CC2)cc1Br |
